Results published in ChEMBL document CHEMBL3259640 (J Med Chem, 2014).
pIC50: −log10 of the molar value. The source made the active and inactive calls. The rule behind the calls is not given here.

Legend:
[1] = AUC in Sprague-Dawley rat at 2 mg/kg, iv compound formulated with 5% DMSO, 10% cremophor and 85% water by LC-MS/MS analysis; format: ADME, organism-based; set-up: dose 2 mg/kg, route intravenous; settings: plasma
[2] = Volume of distribution in Sprague-Dawley rat at 2 mg/kg, iv compound formulated with 5% DMSO, 10% cremophor and 85% water by LC-MS/MS analysis; format: ADME, organism-based; set-up: dose 2 mg/kg, route intravenous; settings: in vivo
Procedure, shortened: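 Male Sprague–Dawley rats, n = 3. Blood drawn by preimplanted catheter over 24 h; plasma separated at 4 °C and deproteinated with acetonitrile. Drug measured by LC–MS/MS; parameters obtained by noncompartmental analysis.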

[3] = Clearance in Sprague-Dawley rat at 2 mg/kg, iv compound formulated with 5% DMSO, 10% cremophor and 85% water by LC-MS/MS analysis; format: ADME, organism-based; set-up: dose 2 mg/kg, route intravenous; settings: in vivo
[4] = Half life in rat liver microsomes at 1 uM by LC-MS/MS analysis; format: ADME
[5] = tested on: MDA-MB-231; test: Antitumor activity against human MDA-MB-231 cells xenografted in BALB/c nu/nu mouse assessed as tumor volume at 150 mg/kg, po bid for 28 days administered via gavage relative to control; format: functional
Procedure, shortened: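 Female BALB/c nu/nu mice, 5–8 weeks old, implanted subcutaneously in the right flank with 1 × 10⁷ MDA-MB-231 cells in matrigel. Dosing began at about 100 mm³ mean tumour volume; 5 mice/group. Arms: vehicle (5% DMSO, 10% Cremophor in water) IV once daily, 20 mg/kg IV once daily, or 150 mg/kg PO twice daily, for 28 days. Caliper volumes and body weight every 2 days; T/C on day 28.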

[6] = tested on: Mus musculus; test: Toxicity in BALB/c nu/nu mouse xenografted with human MDA-MB-231 cells assessed as body weight loss at 20 mg/kg, iv qd for 28 days; format: organism-based; set-up: dose 20 mg/kg, route intravenous; settings: in vivo, 672 h
Procedure, shortened: (§1)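 Female BALB/c nu/nu mice, 5–8 weeks old, implanted subcutaneously in the right flank with 1 × 10⁷ MDA-MB-231 cells in matrigel. Treatment began at about 100 mm³ tumor volume; 5 mice per group. Dosing for 28 days: IV 20 mg/kg once daily or PO 150 mg/kg twice daily, in 5% DMSO/10% Cremophor in H₂O; vehicle controls included. Body weight and tumor size (caliper) recorded every 2 days.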

[7] = tested on: Mus musculus; test: Toxicity in BALB/c nu/nu mouse xenografted with human MDA-MB-231 cells assessed as body weight loss at 150 mg/kg, po bid for 28 days; format: organism-based; set-up: dose 150 mg/kg, route oral; settings: in vivo, 672 h; procedure, shortened: as §1
[8] = molecular target: T1, Kinetochore protein NDC80 homolog (Homo sapiens) (UniProt O14777); test: Inhibition of Hec1/Nek2 interaction in human K562 cells assessed as reduction in coimmunoprecipitated Hec1 level at 100 nM after 16 hrs by co-immunoprecipitation assay; format: cell-based
T1 sequence (whole entry): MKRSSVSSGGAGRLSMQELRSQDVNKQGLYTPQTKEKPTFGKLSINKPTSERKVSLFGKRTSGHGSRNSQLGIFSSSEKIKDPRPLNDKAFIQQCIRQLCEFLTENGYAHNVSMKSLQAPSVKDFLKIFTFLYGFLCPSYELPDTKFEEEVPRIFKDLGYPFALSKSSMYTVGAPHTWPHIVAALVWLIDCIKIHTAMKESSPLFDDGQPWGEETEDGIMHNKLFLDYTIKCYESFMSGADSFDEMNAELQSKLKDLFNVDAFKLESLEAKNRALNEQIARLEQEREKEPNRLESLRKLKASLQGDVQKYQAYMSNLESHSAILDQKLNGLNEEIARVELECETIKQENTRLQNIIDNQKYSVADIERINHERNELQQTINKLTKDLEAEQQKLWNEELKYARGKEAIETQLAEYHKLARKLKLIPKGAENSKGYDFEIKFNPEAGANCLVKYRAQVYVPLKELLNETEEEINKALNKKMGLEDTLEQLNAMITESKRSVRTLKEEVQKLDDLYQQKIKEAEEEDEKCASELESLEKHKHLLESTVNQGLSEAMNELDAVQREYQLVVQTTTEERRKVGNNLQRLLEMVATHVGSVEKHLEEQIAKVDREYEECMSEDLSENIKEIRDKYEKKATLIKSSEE

[9] = molecular target: T1, Kinetochore protein NDC80 homolog (Homo sapiens); test: Inhibition of Hec1/Nek2 interaction in human K562 cells assessed as induction of Nek2 degradation after 24 hrs by western blot analysis; format: cell-based
Procedure, shortened: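 K562 cells exposed to DMSO or to 10, 100 or 1000 nM for 24 h. Nek2 and Hec1 detected by western blot in SDS sample buffer lysates, with actin as loading control and ECL detection.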

[10] = molecular target: T1, Kinetochore protein NDC80 homolog (Homo sapiens); test: Inhibition of Hec1/Nek2 interaction in human MDA-MB-468 cells assessed as induction of Nek2 degradation at 100 nM by western blot analysis; format: cell-based
Procedure, shortened: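 MDA-MB-468 cells treated with compound at 100 nM, with or without MG132 at 500 nM. Lysates made in SDS sample buffer, run on SDS-PAGE and blotted to PVDF. Primary antibodies applied in 3% BSA-TBST, with HRP secondaries and enhanced chemiluminescence detection for Hec1 and Nek2.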

[11] = tested on: MDA-MB-468; test: Induction of mitotic abnormalities in human MDA-MB-468 cells assessed as proportion of cells displaying chromosomal misalignment at 100 nM after 48 hrs by immunofluorescent staining based microscopy (reference value: 21.4%); format: functional
[12] = tested on: HeLa; test: Induction of apoptosis in human HeLa cells assessed as reduction in Bcl-2 protein expression at 1 uM after 24 to 48 hrs by western blot analysis; format: functional, cell-based
Procedure, shortened: (§2)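 HeLa cells given 1.0 μM compound, DMSO, or paclitaxel 100 nM for 24 and 48 h. Lysates made in SDS sample buffer, run on SDS-PAGE and transferred to PVDF. Blots probed for cleaved caspase-3, cleaved PARP, Bcl-2, Mcl-1 and XIAP, with actin as loading control, and detected by HRP-linked ECL.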

[13] = tested on: HeLa; test: Induction of apoptosis in human HeLa cells assessed as increase in cleaved caspase-3 level at 1 uM after 24 to 48 hrs by western blot analysis; format: functional, cell-based; procedure, shortened: as §2
[14] = tested on: HeLa; test: Induction of apoptosis in human HeLa cells assessed as increase in cleaved PARP level at 1 uM after 24 to 48 hrs by western blot analysis; format: functional, cell-based; procedure, shortened: as §2
[15] = tested on: MDA-MB-468; test: Growth inhibition of human MDA-MB-468 cells; format: functional
[16] = Growth inhibition of human Hep3B cells; format: functional, Hep 3B2
[17] = Growth inhibition of human RPTEC cells; format: cell-based
[18] = molecular target: Serine/threonine-protein kinase mTOR (Homo sapiens, UniProt P42345); test: Inhibition of mTOR (unknown origin) assessed as [33P] incorporation in substrate by TopCount microplate scintillation counting analysis
[19] = molecular target: Voltage-gated inwardly rectifying potassium channel KCNH2 (Homo sapiens, UniProt Q12809); test: Displacement of [3H]astemizole from human ERG after 60 mins by competitive binding assay
Chain of Voltage-gated inwardly rectifying potassium channel KCNH2 (Q12809 whole entry): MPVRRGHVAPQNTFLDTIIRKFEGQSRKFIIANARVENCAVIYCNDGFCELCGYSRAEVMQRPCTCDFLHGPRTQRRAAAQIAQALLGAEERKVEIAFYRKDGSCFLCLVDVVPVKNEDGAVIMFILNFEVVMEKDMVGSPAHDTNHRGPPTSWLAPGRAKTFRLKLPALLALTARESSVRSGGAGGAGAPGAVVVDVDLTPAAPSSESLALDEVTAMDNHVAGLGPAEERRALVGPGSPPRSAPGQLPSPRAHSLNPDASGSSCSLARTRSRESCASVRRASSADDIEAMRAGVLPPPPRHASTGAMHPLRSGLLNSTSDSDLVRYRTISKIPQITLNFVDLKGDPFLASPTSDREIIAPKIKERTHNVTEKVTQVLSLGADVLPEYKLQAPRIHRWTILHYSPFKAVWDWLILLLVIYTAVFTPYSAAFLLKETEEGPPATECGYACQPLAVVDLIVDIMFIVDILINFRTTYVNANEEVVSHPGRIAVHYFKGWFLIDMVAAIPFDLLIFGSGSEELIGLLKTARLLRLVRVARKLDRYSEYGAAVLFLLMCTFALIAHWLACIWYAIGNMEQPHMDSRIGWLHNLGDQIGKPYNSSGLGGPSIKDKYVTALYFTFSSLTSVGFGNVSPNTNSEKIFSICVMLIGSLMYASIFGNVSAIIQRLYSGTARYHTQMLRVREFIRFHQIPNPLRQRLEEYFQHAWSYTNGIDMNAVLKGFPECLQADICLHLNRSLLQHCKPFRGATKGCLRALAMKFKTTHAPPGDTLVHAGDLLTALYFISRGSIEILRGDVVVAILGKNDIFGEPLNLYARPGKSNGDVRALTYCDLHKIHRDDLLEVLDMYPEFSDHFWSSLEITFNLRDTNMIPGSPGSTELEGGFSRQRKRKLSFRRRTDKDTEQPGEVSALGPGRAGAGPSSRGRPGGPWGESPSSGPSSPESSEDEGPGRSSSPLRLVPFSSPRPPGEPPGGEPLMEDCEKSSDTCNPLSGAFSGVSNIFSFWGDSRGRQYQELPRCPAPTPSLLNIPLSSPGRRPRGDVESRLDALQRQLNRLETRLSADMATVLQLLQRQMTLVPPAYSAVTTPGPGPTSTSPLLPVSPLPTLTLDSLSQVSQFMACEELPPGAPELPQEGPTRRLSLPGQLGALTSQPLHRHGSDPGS

- AUC [1]: 64.9 µM·h
- Vd [2]: 0.948 L/kg
- clearance [3]: 1.22 mL/min/kg
- half-life at 1 µM [4]: 5.67 h
- inhibition [8]: Active
- Activity [9]: Dose-dependent effect
- Activity [10]: Active
- GI50 [15]: 29.6 nM
- pIC50 [18]: < 5.00
Compound: COc1ccc(Oc2cc(C)c(-c3csc(NC(=O)c4ccnc(F)c4)n3)c(C)c2)cc1
- T/C [5]: 57%
- Activity [6]: < 5%
- Activity [7]: < 5%
- Activity [11]: 21.8%
- inhibition [12]: Active
- Activity [13]: Active
- Activity [14]: Active
- GI50 [16]: 68.3 nM
- GI50 [17]: > 9000 nM
- pIC50 [19]: < 5.00
